Data as given in ChEMBL document CHEMBL1125507, “Synthesis and antihistaminic activity of some thiazolidin-4-ones” (J Med Chem, 1992).

Tests used:
Type in all cases: functional, tissue-based
Histamine H1 receptor [1] = molecular target: T1, Histamine H1 receptor (Cavia porcellus, UniProt P31389); experiment: (§1) In vitro for histamine H1 receptor antagonist activity against histamine-induced contractions on isolated guinea pig ileum
How it was run: (§2)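 Isolated ileum from guinea pigs of either sex (~250 g), tested with racemates. Percent inhibition is taken against the submaximal contraction to 0.5 μM histamine without drug, with six observations per drug concentration. IC50 is the concentration giving 50% inhibition. pA2 = −log KB by Schild, where KB = B/(x−1) and x is the histamine half-maximal concentration ratio with/without antagonist.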

Histamine H1 receptor [2] = molecular target: T1, Histamine H1 receptor; experiment: as §1; conditions: read-out: pA2 (converted)
Histamine H1 receptor [3] = molecular target: T1, Histamine H1 receptor; experiment: Compound was tested in vitro for histamine H1-antagonist activity against histamine-induced contractions on isolated guinea pig ileum; how it was run: as §2

T1 sequence (P31389 whole entry): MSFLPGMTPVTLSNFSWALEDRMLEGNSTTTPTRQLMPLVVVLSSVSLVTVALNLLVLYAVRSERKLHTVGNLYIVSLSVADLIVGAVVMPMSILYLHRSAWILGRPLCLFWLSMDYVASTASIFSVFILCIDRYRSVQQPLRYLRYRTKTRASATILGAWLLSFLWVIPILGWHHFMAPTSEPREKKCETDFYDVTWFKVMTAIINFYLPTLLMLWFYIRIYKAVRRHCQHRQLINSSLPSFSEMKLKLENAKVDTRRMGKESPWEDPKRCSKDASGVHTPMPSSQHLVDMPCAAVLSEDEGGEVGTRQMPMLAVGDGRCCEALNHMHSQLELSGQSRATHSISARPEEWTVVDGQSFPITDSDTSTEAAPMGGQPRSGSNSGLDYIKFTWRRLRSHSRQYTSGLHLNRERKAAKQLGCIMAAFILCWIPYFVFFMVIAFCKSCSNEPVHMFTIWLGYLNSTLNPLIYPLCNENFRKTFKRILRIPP

Structure (SMILES) | IC50 (Histamine H1 receptor [1]) [nM] | Kb (Histamine H1 receptor [2]) [nM] | IC50 (Histamine H1 receptor [3]) [nM]
COc1ccc(C2SCC(=O)N2CCCN(C)C)cc1 (configuration not stated) | > 100000 | 10000 | 
CN(C)CCCN1C(=O)CSC1c1ccncc1 (configuration not stated) |  |  | > 100000
CN(C)CCCN1C(=O)CSC1c1cccc(Br)c1 (configuration not stated) | 60000 | 398 | 
CN(C)CCCN1C(=O)CSC1c1ccc(N)cc1 (configuration not stated) | 40000 | 1000 | 
CN(C)CCCN1C(=O)CSC1c1cccc([N+](=O)[O-])c1 (configuration not stated) | > 100000 | 3980 | 
COc1cccc(C2SCC(=O)N2CCCN(C)C)c1 (configuration not stated) | 25000 | 398 | 
CN(C)CCCN1C(=O)CSC1c1ccc([N+](=O)[O-])cc1 (configuration not stated) | > 100000 | 6310 | 
CN(C)CCN1C(=O)CSC1c1ccccc1 (configuration not stated) | > 100000 |  | 

Continued by falling IC50 (Histamine H1 receptor [1]), values first:

IC50 (Histamine H1 receptor [1]) [nM] | Kb (Histamine H1 receptor [2]) [nM] | IC50 (Histamine H1 receptor [3]) [nM] | Structure (SMILES)
24000 | 79.4 |  | CN(C)CCCN1C(=O)CSC1c1ccc(F)cc1 (configuration not stated)
21000 | 2510 |  | CN(C)CCCN1C(=O)CSC1c1ccc(Cl)cc1 (configuration not stated)
20000 | 39.8 |  | CN(C)CCCN1C(=O)CSC1c1ccccc1 (configuration not stated)
5000 | 20 |  | Cc1cccc(C2SCC(=O)N2CCCN(C)C)c1 (configuration not stated)
3100 | 398 |  | CN(C)CCCN1C(=O)CSC1c1cccc(F)c1 (configuration not stated)
2300 | 39.8 |  | CN(C)CCCN1C(=O)CSC1c1ccc(Br)cc1 (configuration not stated)
2200 | 631 |  | CN(C)CCCN1C(=O)CSC1c1cccc(Cl)c1 (configuration not stated)
1200 | 5.01 |  | Cc1ccc(C2SCC(=O)N2CCCN(C)C)cc1 (configuration not stated)
1000 | 2 |  | CC(C)c1ccc(C2SCC(=O)N2CCCN(C)C)cc1 (configuration not stated)
